Consider one compound from article PMC4293084 (Nature communications, 2015).

One test concerns EI^WT. Briefly: Enzyme kinetic assay. The format is biochemical, E. coli. Particulars: 37°C. The method in brief: (§1)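 Wild-type E. coli Enzyme I or its H189Q or H189A active-site mutant, expressed and purified. PEP hydrolysis to inorganic phosphate and pyruvate was followed spectrophotometrically at 37°C with a coupled phosphate-detection kit. Enzymatic velocities at varying PEP were fit to the Michaelis-Menten equation to give Km. For display, velocities were normalised to each fit's maximum velocity.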

The subject of a further test is EI^Q (H189Q). The experiment in a line: Enzyme kinetic assay. The format is biochemical, E. coli. The following applies: 37°C. The method in brief:
as §1

A further test deals with EI^A (H189A). Briefly: Enzyme kinetic assay. The format is biochemical, E. coli. Particulars: 37°C. The method in brief: as §1
A further test deals with isolated EIC. The following applies: cited from earlier work.

For `C=C(OP(=O)(O)O)C(=O)O` [PEP, phosphoenolpyruvate], the Michaelis-Menten constant (Km) in the test on EI^WT is about 330 µM; in the test on EI^Q (H189Q), about 130 µM; with EI^A (H189A) it was under 50 µM; with isolated EIC it was about 370 µM.

The Km is the substrate concentration at which the rate is half of its maximum.
